Screening data deposited in PubChem BioAssay by NMMLSC.
MEKK3 PB1 HTS = modulators (inhibitors or enhancers) of MEK5 binding to human MEKK3 PB1 domain. Q99759. bead-based flow cytometry, Alexa488-MEK5 binding to MEKK3; actives lie on both sides; 0 = blocked by unlabeled MEK5, 100 = vehicle. binding response (% of control), % at 10 µM. actives 1.4% (n = 290,000). AID 1529;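 active = binding response more than 3 SD above or below the average of its plate-row segment, actives on both sides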;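 note: Alexa488 bead fluorescence after subtracting the streptavidin-only scavenger bead signal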
Efflux pump mplx = inhibitors of Candida antifungal efflux pumps expressed in yeast | AID 485275 | actives 0.44% (n = 330,000) | inhibition, % at 10 µM | S. cerevisiae Candida pump triplex, Nile Red efflux;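 active = plate passing quality check with inhibition over a set limit, or well fluorescence over plate mean plus 4 SD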;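 note: Nile Red retained in pooled yeast measured as flow cytometry median fluorescence; higher means more Nile Red kept so more efflux inhibition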
MEKK2mut PB1 HTS = signal of MEK5 binding to mutant human MEKK2 PB1 domain; bead flow cytometry, Alexa488-MEK5 binding to MEKK2 mutant; percent response, % at 10 µM; actives 0.35% (n = 290,000); in the data active = percent response above about 24%, passing the limit was not always enough
ABCG2 block = human ABCG2 inhibition, ABCB1 as counter-screen; inhibition, % at 6.6 µM; actives 0.1% (n = 190,000); AID 1325; IgMXP3 cells, JC-1 efflux, flow cytometry;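 active = inhibition above 80%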
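Test system: IgMXP3 (ABCG2) plus far-red-tagged CCRF-Adr (ABCB1) cells / Amount: 3 million cells/mL in well / Reagent: JC-1 transporter substrate / Timing: 10 min compound exposure, 25 °C / Signal: flow cytometry, 530 nm JC-1 signal / Read-out: percent efflux inhibition, scaled nicardipine 100% to DMSO 0% / Benchmarks: nicardipine as high control, DMSO as low control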
MEKK2wt PB1 HTS = raises or lowers MEK5 binding to wildtype human MEKK2 PB1 domain; actives 1.1% (n = 290,000); binding response (% of control), % at 10 µM; bead flow cytometry, Alexa488-MEK5 binding to MEKK2 WT; actives lie on both sides; Q9Y2U5; in the data active = binding response below about 67% or above about 130%
ABCB1 inh = blocks JC-1 efflux by human ABCB1 transporter; CCRF-Adr cells, flow cytometry; inhibition, % at 6.6 µM; actives 0.067% (n = 190,000); in the data active = inhibition above about 40%;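 note: higher value means more JC-1 retained so stronger ABCB1 efflux block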
MEKK2wt confirm = raises or lowers MEK5 binding to wildtype human MEKK2, retest; shares compounds with MEKK3 PB1 HTS; bead flow cytometry, Alexa488-MEK5 binding to MEKK2 WT; actives lie on both sides; binding response (% of control), % at 10 µM; actives 2.4% (n = 5,900); AID 1892; in the data active = binding response below about 16% or above about 210%; inactive = in between
MEKK2mut-MEK5 = signal of MEK5 binding to mutant human MEKK2, retest; shares compounds with MEKK3 PB1 HTS; bead flow cytometry, Alexa488-MEK5 binding to MEKK2 mutant; percent response, % at 10 µM; actives 2% (n = 5,900); AID 1893; in the data active = percent response mostly above about 71%, no sharp cut-off; inactive = mostly below about 38%;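 note: higher means compound restores mutant binding toward wildtype level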
MEKK3 confirm = confirmation of inhibitors of MEK5 binding to human MEKK3; binding response (% of control), % at 10 µM; AID 1894; actives 1.8% (n = 5,900); shares compounds with MEKK3 PB1 HTS; bead flow cytometry, Alexa488-MEK5 binding to MEKK3; active compounds read low;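 active = binding response below 72% of control, or above a set upper limit, though filed actives all read lower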;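 note: lower values mean stronger disruption of MEK5 binding to MEKK3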
A number is an active result; n = inactive; x = no result shown; [ ] = another dose, or the depositor's remark. Rows were chosen to be rich in hits. Some 2.5% of all compounds tested hit in one or more screens of this group.

SMILES | MEKK3 PB1 HTS | Efflux pump mplx | MEKK2mut PB1 HTS | ABCG2 block | MEKK2wt PB1 HTS | ABCB1 inh | MEKK2wt confirm | MEKK2mut-MEK5 | MEKK3 confirm
C/C=C/c1ccc(OCCCCOc2ccccc2C(C)=O)c(OC)c1 | n | n | n | n | n | n | x | x | x
COc1ccccc1CC(=O)Nc1ncc(C)s1 | n | n | n | x | n | x | x | x | x
CC12CCC(=O)N1C(C(=O)OCC(=O)Nc1ccc(S(N)(=O)=O)cc1)CS2 (centres undefined) | n | n | n | n | 49.0[inhibitor] | n | n | n | n
CCN(CC(=O)NC1CCS(=O)(=O)C1)C(C)C(=O)Nc1ccc(F)cc1 (centres undefined) | x | n | x | x | x | x | x | x | x
COC(=O)c1ccc(CN(c2ccccn2)S(=O)(=O)c2ccccc2)cc1 | 132.0 | n | n | n | n | n | n | n | n
Cn1c(SCc2nc3ccccc3n2CCO)nc2ccccc21 | 125 | n | n | n | n | n | n | n | n
Cc1cccc2sc(N(CCCN(C)C)C(=O)c3nc4ccccc4s3)nc12 | 67.0[inhibitor] | n | n | n | n | n | n | n | n
CCOc1ccccc1CN1C(=O)c2ccccc2C1C(=O)NC(C)CC (centres undefined) | 128.0 | n | n | n | n | n | n | n | n
CCOc1ccc(C2/C(=C(\O)c3ccc(OC)c(OC)c3)C(=O)C(=O)N2c2cc(C)on2)cc1OC (centres undefined) | n | n | n | n | n | n | x | x | x
Cc1ccc(C(=O)C[n+]2cc(Br)cc(Br)c2)cc1[N+](=O)[O-] | n | n | 51 | n | n | n | n | n | n
CCN(CC)CCN(C(=O)CCOc1ccccc1)c1nc2c(F)cc(F)cc2s1 | n | n | n | n | 148 | n | n | n | n
Cc1ccc(NC(=O)CN(C)S(=O)(=O)c2cccc3cccnc23)cc1 | n | n | n | n | n | n | x | x | x
O=C(O)C(Cc1ccccc1)N1C(=O)/C(=C/C=C/c2ccco2)SC1=S (centres undefined) | 37[inhibitor] | x | n | x | 40[inhibitor] | x | n | n | n
CC(C)CNCC(=O)N1c2ccccc2Sc2ccccc21 | 2.0[inhibitor] | n | n | n | 1.0[inhibitor] | n | n | n | n
Cc1ccc(OCCSc2nc(NC(C)C)nc(NC(C)C)n2)cc1 | n | n | n | n | n | n | x | x | x
CCN(CC)CCOC(=O)c1cccc(OC)c1 | n | n | n | n | n | n | x | x | x
CS(=O)(=O)N1CCN(c2ccccc2NC(=O)Cc2ccc(Cl)cc2)CC1 | 2.0[inhibitor] | n | n | n | 2.0[inhibitor] | n | n | n | n
Cc1c(C(=O)Nc2ccc(Cl)cc2)c2ccccn2c1C(=O)c1ccccc1 | 126 | n | n | n | n | n | n | n | n
COc1cc(/C=C2\SC(=S)N(NC(=O)c3ccc(O)c(OC)c3)C2=O)ccc1O | n | n | n | x | n | x | x | x | x
CCOc1cccc(C(=O)Nc2ccc3c(c2)OCCO3)c1 | 26.0[inhibitor] | n | n | x | 38.0[inhibitor] | x | n | n | n
Fc1ccc(CNC(=S)Nc2cccc(C(F)(F)F)c2)cc1 | n | n | n | n | n | n | x | x | x
O=C(COC(=O)c1ccc(CSc2ccc(Cl)cc2)cc1)Nc1ccccc1 | n | n | n | n | n | n | x | x | x
O=C(NCCOc1ccccc1F)c1ccc2c(=O)n3c(nc2c1)CCC3 | x | n | x | x | x | x | x | x | x
O=C(O)c1cccc(-n2cccc2/C=C2/NC(=O)N(c3cccc(Cl)c3)C2=O)c1 | n | n | n | x | n | x | x | x | x
CC(=O)c1ccc(NC(=S)Nc2ccc3[nH]c(=O)[nH]c3c2)cc1 | 5.0[inhibitor] | n | n | n | 7.0[inhibitor] | n | n | n | n
SMILES | MEKK3 PB1 HTS | Efflux pump mplx | MEKK2mut PB1 HTS | ABCG2 block | MEKK2wt PB1 HTS | ABCB1 inh | MEKK2wt confirm | MEKK2mut-MEK5 | MEKK3 confirm
O=C(CN1CCCC1)Nc1ccc(Oc2ccc(NC(=O)CN3CCCC3)cc2)cc1 | 1.0[inhibitor] | n | n | n | 1.0[inhibitor] | n | n | n | n
CCCC(=O)N(CCN1CCOCC1)c1nc2c(F)cc(F)cc2s1 | n | n | n | x | n | x | x | x | x
O=C(COc1ccc(S(=O)(=O)N2CCc3ccccc32)cc1Cl)NCc1ccccn1 | n | n | n | n | n | n | x | x | x
COc1ccc(/C=C/C(=O)NCCN=C2NS(=O)(=O)c3ccccc32)cc1 | n | n | n | n | n | n | x | x | x
CC1(C(=O)N/N=C/c2ccc([N+](=O)[O-])o2)CC1(Br)Br (centres undefined) | 132 | n | n | n | n | n | n | n | n
C#CCOCCOCCOCCNc1nc(N2CCN(C(=O)[C@H](Cc3cc4ccccc4[nH]3)n3cc(C(N)CC(C)C)nn3)CC2)nc(N2CCN(C(=O)[C@H](CCC(=O)O)n3cc(C(N)[C@H](C)CC)nn3)CC2)n1 (some centres undefined) | n | n | n | n | n | n | x | x | x
Cc1ccc2sc(N(CCCN(C)C)C(=O)c3nc4ccccc4s3)nc2c1C | n | n | n | n | 144.0 | n | n | n | n
Cc1cc(Br)c(NC(=O)CN2CCCC2)c(Br)c1 | n | x | n | x | n | x | x | x | x
NS(=O)(=O)c1ccc(CCNC(=S)NC(=O)c2ccccc2Br)cc1 | x | n | x | x | x | x | x | x | x
C=CCn1cnc2c(nnn2-c2ccc(C)c(C)c2)c1=O | 2.0[inhibitor] | n | n | n | 1.0[inhibitor] | n | n | n | n
COc1cc(/C=c2\sc3nc(-c4ccncc4)nn3c2=O)ccc1OC(C)=O | x | x | x | n | x | n | x | x | x
CCOc1ccc(C(=O)Nc2ccc(N3CCCC3)cc2)cc1 | n | n | n | n | n | n | x | x | x
CCOC(=O)N1CCN(C(=O)c2ccc(CS(=O)c3ccccc3)o2)CC1 (centres undefined) | n | n | n | x | n | x | x | x | x
CCN(CC)CCn1c(SCC(=O)Nc2ccc(F)cc2)nc2c(sc3ccccc32)c1=O | n | n | n | n | n | n | x | x | x
C#CCOCCOCCOCCNc1nc(N2CCN(C(=O)[C@H](Cc3ccc(O)cc3)n3cc([C@@H](N)C(C)CC)nn3)CC2)nc(N2CCN(C(=O)[C@H](Cc3cc4ccccc4[nH]3)n3cc([C@@H](N)CC(C)C)nn3)CC2)n1 (some centres undefined) | n | n | 73 | n | 224 | n | 231 | 117 | n
Cc1nc(SCC(=O)N2CCOCC2)c2c3c(sc2n1)CCC3 | x | n | x | x | x | x | x | x | x
S=C(NCCN1CCOCC1)Nc1cccc(Cl)c1 | n | n | n | n | n | n | x | x | x
Cc1nnc(SCC(N)=O)n1CCc1ccccc1 | 136.0 | n | n | n | n | n | n | n | n
O=C(O)CC1(CC(=O)NCc2cc(F)cc3c2OCOC3)CCCCC1 | n | n | n | x | n | x | x | x | x
